The values that follow come from ChEMBL document CHEMBL3758168, “Hybrid triazoles: Design and synthesis as potential dual inhibitor of growth and efflux inhibition in tuberculosis” (Eur J Med Chem, 2016).

Holding throughout (type): functional
Assay [1] concerns Mycobacterium tuberculosis. The assay can be described thus: Antibacterial activity against Mycobacterium tuberculosis H37Rv ATCC 27294T assessed as ethidium bromide MIC at 128 ug/ml after 7 days by microdilution checkerboard assay. The settings on record: 168 h. The procedure, abridged: (§1)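 Two-dimensional checkerboard in H37Rv at 10^5 CFU/ml in MB7H9/OADC. Partner drug (amikacin, EtBr, isoniazid, ofloxacin or rifampin) two-fold serially diluted across columns 3-11. Test compound two-fold serially diluted down rows 2-6. Plates incubated 7 days at 37 °C, then MTT added overnight. […] Run in triplicate.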
A general note: Dilution methods test growth across graded concentrations, often in twofold steps.

The subject of assay [2] is Mycobacterium tuberculosis. The assay can be described thus: Antibacterial activity against Mycobacterium tuberculosis H37Rv ATCC 27294T assessed as ofloxacin MIC at 64 ug/ml after 7 days by microdilution checkerboard assay. Conditions: 168 h. The method, boiled down:
as §1

For assay [3], the system named is Mycobacterium tuberculosis. The assay can be described thus: Antibacterial activity against Mycobacterium tuberculosis H37Rv ATCC 27294T assessed as isoniazid MIC at 2 ug/ml after 7 days by microdilution checkerboard assay. The settings on record: 168 h. The procedure, abridged: as §1
Assay [4] concerns Mycobacterium tuberculosis. The assay can be described thus: Antibacterial activity against Mycobacterium tuberculosis H37Rv ATCC 27294T assessed as amikacin MIC at 8 ug/ml after 7 days by microdilution checkerboard assay. The settings on record: 168 h. The procedure, abridged: as §1
Assay [5] relates to Mycobacterium tuberculosis. The assay can be described thus: Modulation factor, ratio of ethidium bromide MIC to compound MIC for Mycobacterium tuberculosis H37Rv ATCC 27294T at 128 ug/ml in presence of ethidium bromide.
In assay [6] the test system is Mycobacterium tuberculosis. The assay can be described thus: Modulation factor, ratio of isoniazid MIC to compound MIC for Mycobacterium tuberculosis H37Rv ATCC 27294T at 128 ug/ml in presence of isoniazid.
The test system of assay [7] is Mycobacterium tuberculosis. The assay can be described thus: Modulation factor, ratio of ofloxacin MIC to compound MIC for Mycobacterium tuberculosis H37Rv ATCC 27294T at 128 ug/ml in presence of ofloxacin.
Assay [8] deals with Mycobacterium tuberculosis. The assay can be described thus: Antibacterial activity against Mycobacterium tuberculosis H37Rv ATCC 27294T assessed as ofloxacin MIC at 2 ug/ml after 7 days by microdilution checkerboard assay. The settings on record: 168 h. The method, boiled down:
as §1

In assay [9] the test system is Mycobacterium tuberculosis. The assay can be described thus: Antibacterial activity against Mycobacterium tuberculosis H37Rv ATCC 27294T assessed as isoniazid MIC at 8 ug/ml after 7 days by microdilution checkerboard assay. Conditions: 168 h. The method, boiled down: as §1
Assay [10] concerns Mycobacterium tuberculosis. The assay can be described thus: Antibacterial activity against Mycobacterium tuberculosis H37Rv ATCC 27294T assessed as rifampin MIC at 8 ug/ml after 7 days by microdilution checkerboard assay. The settings on record: 168 h. The procedure, abridged: (§2)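 M. tuberculosis H37Rv grown in MB7H9 + 10% OADC at 37 °C to OD600 0.8; plates inoculated at 10^5 CFU/ml. Rifampicin two-fold serially diluted across columns, test compound two-fold diluted down rows (two-dimensional checkerboard). Sealed, 37 °C for seven days, then MTT added and incubated overnight. MIC read as no colour change. Triplicate.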

For assay [11], the system named is Mycobacterium tuberculosis. The assay can be described thus: Modulation factor, ratio of refampin MIC to compound MIC for Mycobacterium tuberculosis H37Rv ATCC 27294T at 64 ug/ml in presence of refampin.
The test system of assay [12] is Mycobacterium tuberculosis. The assay can be described thus: Antibacterial activity against Mycobacterium tuberculosis H37Rv ATCC 27294T assessed as ofloxacin MIC at 32 ug/ml after 7 days by microdilution checkerboard assay. Conditions: 168 h. The method, boiled down: as §1
The test system of assay [13] is Mycobacterium tuberculosis. The assay can be described thus: Antibacterial activity against Mycobacterium tuberculosis H37Rv ATCC 27294T assessed as rifampin MIC at 4 ug/ml after 7 days by microdilution checkerboard assay. The settings on record: 168 h. The method, boiled down: as §2
The subject of assay [14] is Mycobacterium tuberculosis. The assay can be described thus: Antibacterial activity against Mycobacterium tuberculosis H37Rv ATCC 27294T assessed as ofloxacin MIC at 16 ug/ml after 7 days by microdilution checkerboard assay. The settings on record: 168 h. The method, boiled down:
as §1

Structures are written as SMILES.

In general, MIC refers to the lowest concentration found to suppress growth. `CCCSc1nnc(COc2ccccc2C2=NOC(c3ccc(Cl)cc3Cl)C2)n1NC(=O)CCl` (centres undefined): the minimal inhibitory concentration (MIC) in assay [1] is 0.39 µg/mL; in assay [2], 1 µg/mL; in assay [3], 0.1 µg/mL; in assay [4] it was 1 µg/mL; in assay [8] it was 2 µg/mL; in [9], 0.1 µg/mL. Moreover, the minimum inhibitory concentration (MIC) was 0.5 µg/mL in assay [10], 1 µg/mL in [12], 0.5 µg/mL in assay [13] and 1 µg/mL in assay [14]. Also, the Ratio in assay [5] is 32; in [6] it was 64; in [7], 32; in assay [11] it was 4.
